Measured values gathered from unrelated publications.
Each line is one published result; the experiments were not run side by side.
Target: TRAF2 and NCK-interacting protein kinase (TNIK, Homo sapiens, UniProt Q9UKE5)

Structure (SMILES) | test | setting | remaining binding [%]
CNC(=O)[C@@H]1CC[C@@H](n2c(-c3ccc4cnccc4c3)nc3ccc(C(=O)NCc4cccc(C(N)=O)c4)cc32)C1 | binding, competition with immobilised ligand | 1 µM | 90
C[C@@H](c1cccc(C#N)c1)n1cc(Cl)cc(C(N)=O)c1=N | cell-free assay, competition with immobilised ligand | 1 µM | 56
O=C(NCCCN1CCOCC1)c1ccc(Nc2nccc(-c3cc4ccccc4s3)n2)cc1 | binding, competition with immobilised ligand | 1 µM | 69
CC1CCCN1c1nccc(-c2cnn3ncccc23)n1 (stereo not drawn) | binding | 1 µM | 95
COc1ncc2cc3ccccc3nc2c1C#N | cell-free assay, competition with immobilised ligand | 5 µM | 100
O=C(c1ccc(Nc2nccc(-c3cc4ccccc4s3)n2)cc1)N1CCC(N2CCCC2)CC1 | binding, competition with immobilised ligand | 1 µM | 79
CCC(=O)N[C@@H]1CC[C@H](C(=O)N(C)c2ccc(-c3nc4ccccc4o3)cc2)C1 | cell-free assay, competition with immobilised ligand | 1 µM | 100
CN(CCCC(F)(F)F)c1nccc(-c2cnn3ncccc23)n1 | binding | 1 µM | 100
O=C(NCC1CCOCC1)c1n[nH]cc1NC(=O)c1c(F)cccc1F | binding, competition with immobilised ligand | 1 µM | 84
c1cnn2ncc(-c3ccnc(N4CCC45COC5)n3)c2c1 | binding | 1 µM | 72
CC(=O)Nc1c(C(C)=O)c(=O)n(C)c2nc(-c3ccc(Cl)cc3Cl)c(-c3ccc(Cl)cc3)cc12 | cell-free assay, competition with immobilised ligand | 1 µM | 100
c1cncc(-c2cccc(Nc3nccc(NC4CCCCC4)n3)c2)c1 | binding, competition with immobilised ligand | 10 µM | 33
CC1=C(C#N)C(c2ccc3c(c2)c(NC(=O)c2ccccc2C)nn3C)C(C#N)=C(C)N1 | cell-free assay, competition with immobilised ligand | 1 µM | 98
N[C@@H]1CCN(c2nccc(-c3cnn4ncccc34)n2)C1 | binding | 1 µM | 100
CNC(=O)Nc1ccc2c(c1)CC[C@@]21OC(=O)N(CC(=O)N(Cc2ccc(F)cc2)[C@@H](C)C(F)(F)F)C1=O | cell-free assay, competition with immobilised ligand | 1 µM | 93
C[C@@H](c1ccc(-n2cnc3c(N)ncnc32)cc1)N1CCc2nn(C)c(Cc3ccccc3)c2C1=O | binding, competition with immobilised ligand | 0.1 µM | 76
C[C@H]1CCN(c2nccc(-c3cnn4ncccc34)n2)C1 | binding | 1 µM | 100
O=C(Nc1cccnn1)N1CCC(=Cc2cccc(Oc3ccc(C(F)(F)F)cn3)c2)CC1 | cell-free assay, competition with immobilised ligand | 1 µM | 100
Cc1cnn2ncc(-c3ccnc(N(C)C)n3)c2c1 | binding | 1 µM | 80
Cc1cnc(Nc2ccc(C(=O)N3CCC(N4CCCC4)CC3)cc2)nc1-c1cc2ccccc2s1 | binding, competition with immobilised ligand | 1 µM | 68
CCN1CCN(Cc2ccc(C(=O)Nc3ccc(C)c(Oc4ccc5c(c4)CC(=O)N5)c3)cc2C(F)(F)F)CC1 | binding, competition with immobilised ligand | 1 µM | 79
